# Laboratory results taken from ChEMBL document CHEMBL1121469, “Synthesis and biochemical screening of phenylselenium-substituted steroid hormones” (J Med Chem, 1980).
# Legend:
# [1] = target: T1, Progesterone receptor (Oryctolagus cuniculus) (UniProt P06186); assay: Relative binding affinity for Progesterone receptor of rabbit uterus cytosol, displacement of [3H]R5020 over 24 hr at 0C
# T1 sequence (whole entry): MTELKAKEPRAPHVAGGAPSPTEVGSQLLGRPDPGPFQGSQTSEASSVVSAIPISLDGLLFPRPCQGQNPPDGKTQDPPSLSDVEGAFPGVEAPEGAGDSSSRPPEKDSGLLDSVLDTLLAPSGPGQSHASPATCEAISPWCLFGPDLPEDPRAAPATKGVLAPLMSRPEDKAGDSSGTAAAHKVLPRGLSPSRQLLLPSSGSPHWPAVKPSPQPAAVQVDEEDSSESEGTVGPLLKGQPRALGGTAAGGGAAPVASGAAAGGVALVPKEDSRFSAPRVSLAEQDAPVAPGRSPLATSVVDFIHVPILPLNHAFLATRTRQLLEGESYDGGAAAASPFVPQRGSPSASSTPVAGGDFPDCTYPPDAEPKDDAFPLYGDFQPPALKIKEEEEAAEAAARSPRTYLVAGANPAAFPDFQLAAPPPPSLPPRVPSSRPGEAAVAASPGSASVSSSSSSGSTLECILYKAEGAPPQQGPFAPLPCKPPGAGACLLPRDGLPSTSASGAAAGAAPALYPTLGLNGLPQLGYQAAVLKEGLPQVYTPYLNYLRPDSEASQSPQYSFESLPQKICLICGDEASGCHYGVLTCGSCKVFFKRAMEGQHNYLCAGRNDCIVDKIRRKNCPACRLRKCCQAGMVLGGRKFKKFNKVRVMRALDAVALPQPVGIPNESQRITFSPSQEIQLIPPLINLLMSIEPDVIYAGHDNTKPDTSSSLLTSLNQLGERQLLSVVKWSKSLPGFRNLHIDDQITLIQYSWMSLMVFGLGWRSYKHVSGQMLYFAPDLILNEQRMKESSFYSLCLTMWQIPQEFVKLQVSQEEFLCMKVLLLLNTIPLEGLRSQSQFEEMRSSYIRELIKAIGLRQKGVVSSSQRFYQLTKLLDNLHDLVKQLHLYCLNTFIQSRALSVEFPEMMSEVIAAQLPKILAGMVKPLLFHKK
# Procedure, shortened: (§1)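 Uteri from estrogen-primed female New Zealand rabbits (1 kg, 50–55 days old) homogenised 1/50 in 10 mM Tris-HCl pH 7.4, 0.25 M sucrose. Cytosol spun at 105000g for 60 min at 4 °C, then incubated with 2.5 nM [3H]R 5020 for 24 h at 0 °C with 0–2500 nM competitor. Bound ligand taken by dextran-charcoal. RBA taken relative to progesterone.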
# [2] = target: T2, Androgen receptor (Rattus norvegicus) (UniProt P15207); assay: Relative binding affinity for androgen receptor of rat prostate cytosol, displacement of [3H]R-1881 over 2 hr at 0C
# T2 sequence (whole entry): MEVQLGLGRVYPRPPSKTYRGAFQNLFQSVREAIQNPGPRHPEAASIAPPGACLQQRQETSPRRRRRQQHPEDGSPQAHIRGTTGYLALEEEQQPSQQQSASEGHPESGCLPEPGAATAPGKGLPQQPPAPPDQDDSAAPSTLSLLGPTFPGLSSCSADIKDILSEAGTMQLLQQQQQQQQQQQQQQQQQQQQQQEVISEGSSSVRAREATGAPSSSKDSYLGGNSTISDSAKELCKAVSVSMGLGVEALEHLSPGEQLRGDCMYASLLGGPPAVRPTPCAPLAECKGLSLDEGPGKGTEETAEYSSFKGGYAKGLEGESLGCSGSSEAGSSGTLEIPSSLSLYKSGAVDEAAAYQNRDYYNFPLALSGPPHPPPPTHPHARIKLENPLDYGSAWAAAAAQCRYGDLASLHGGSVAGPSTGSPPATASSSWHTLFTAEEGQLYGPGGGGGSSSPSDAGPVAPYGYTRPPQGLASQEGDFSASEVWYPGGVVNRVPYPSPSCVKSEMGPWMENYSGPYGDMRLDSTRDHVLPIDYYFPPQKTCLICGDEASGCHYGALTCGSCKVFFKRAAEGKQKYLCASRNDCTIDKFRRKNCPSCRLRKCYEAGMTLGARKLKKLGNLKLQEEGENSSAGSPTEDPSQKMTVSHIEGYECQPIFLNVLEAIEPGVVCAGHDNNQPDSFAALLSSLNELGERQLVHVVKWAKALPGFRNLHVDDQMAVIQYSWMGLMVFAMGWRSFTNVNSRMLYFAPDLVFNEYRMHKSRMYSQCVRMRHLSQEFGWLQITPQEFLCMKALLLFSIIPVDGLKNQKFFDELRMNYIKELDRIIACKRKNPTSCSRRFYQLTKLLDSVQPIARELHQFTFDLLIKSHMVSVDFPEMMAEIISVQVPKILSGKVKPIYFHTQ
# Procedure, shortened: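 Prostate from male Sprague–Dawley rats (140–160 g) castrated 24 h earlier, homogenised 1/5 w/v. Cytosol incubated with 2.5 nM [3H]R 1881 for 2 h at 0 °C with 0–2500 nM competitor. […] by dextran-coated charcoal (10 min, 0–4 °C; 800g). RBA is the ratio of 50%-displacing concentrations × 100, relative to testosterone.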
# [3] = target: T3, Mineralocorticoid receptor (Rattus norvegicus) (UniProt P22199); assay: Relative binding affinity for mineralocorticoid receptor of rat kidney homogenates, displacement of [3H]aldosterone over 30 min at 25 degree C
# T3 sequence (whole entry): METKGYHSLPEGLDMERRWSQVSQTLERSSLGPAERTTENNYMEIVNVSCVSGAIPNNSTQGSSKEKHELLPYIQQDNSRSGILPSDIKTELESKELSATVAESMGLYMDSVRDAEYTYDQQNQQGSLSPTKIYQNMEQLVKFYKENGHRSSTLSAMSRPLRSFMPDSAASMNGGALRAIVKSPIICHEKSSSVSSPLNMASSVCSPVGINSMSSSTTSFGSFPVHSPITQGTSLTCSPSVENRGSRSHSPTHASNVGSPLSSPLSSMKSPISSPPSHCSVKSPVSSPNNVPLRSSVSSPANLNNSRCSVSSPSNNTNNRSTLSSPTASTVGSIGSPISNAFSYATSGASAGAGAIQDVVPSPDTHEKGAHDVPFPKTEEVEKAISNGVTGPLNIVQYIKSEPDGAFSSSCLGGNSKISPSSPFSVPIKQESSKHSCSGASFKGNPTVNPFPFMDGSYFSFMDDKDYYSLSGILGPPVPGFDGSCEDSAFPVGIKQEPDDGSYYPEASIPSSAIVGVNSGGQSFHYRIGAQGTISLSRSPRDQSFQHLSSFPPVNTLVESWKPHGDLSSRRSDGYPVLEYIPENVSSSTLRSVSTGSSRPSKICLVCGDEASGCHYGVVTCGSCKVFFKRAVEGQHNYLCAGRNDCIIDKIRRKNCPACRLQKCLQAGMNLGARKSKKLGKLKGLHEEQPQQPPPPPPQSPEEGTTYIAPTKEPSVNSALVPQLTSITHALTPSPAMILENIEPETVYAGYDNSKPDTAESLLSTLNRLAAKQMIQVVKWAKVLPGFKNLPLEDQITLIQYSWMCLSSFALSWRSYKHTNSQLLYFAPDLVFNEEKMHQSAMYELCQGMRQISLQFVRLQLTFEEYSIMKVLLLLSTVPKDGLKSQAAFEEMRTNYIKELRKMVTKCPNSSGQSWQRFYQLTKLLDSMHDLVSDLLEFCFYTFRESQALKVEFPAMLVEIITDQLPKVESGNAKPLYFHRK
# Procedure, shortened: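 Perfused kidneys from adrenalectomized (4–7 days) male Sprague–Dawley rats homogenised 1/3 in Krebs-Ringer phosphate buffer. Homogenate incubated with 2.5 nM [3H]aldosterone for 30 min at 25 °C with 0–2500 nM competitor, then centrifuged at 800g for 10 min at 0 °C. Bound ligand measured by dextran-charcoal. RBA relative to aldosterone = 100.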
# [4] = target: T4, Estrogen receptor (Mus musculus) (UniProt O08537+P19785); assay: Relative binding affinity for Estrogen receptor of mouse uterus cytosol, displacement of [3H]estradiol over 2 hr at 0C; format: protein assay
# Procedure, shortened: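 Cytosol from uteri of 18-day-old female Swiss mice (homogenised 1/50 w/v), incubated with 5 nM [3H]estradiol for 2 h at 0 °C with 0–2500 nM unlabeled competitor. Bound ligand separated by dextran-coated charcoal, 10 min at 0–4 °C, then centrifuged at 800g. RBA = (50%-displacing concentration of unlabeled estradiol / that of competitor) × 100. Mean of ≥3 experiments or 2 concordant.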
# [5] = target: T5, Glucocorticoid receptor (Rattus norvegicus) (UniProt P06536); assay: Relative binding affinity for glucocorticoid receptor of rat liver cytosol, displacement of [3H]dexamethasone over 4 hr at 0C
# T5 sequence (whole entry): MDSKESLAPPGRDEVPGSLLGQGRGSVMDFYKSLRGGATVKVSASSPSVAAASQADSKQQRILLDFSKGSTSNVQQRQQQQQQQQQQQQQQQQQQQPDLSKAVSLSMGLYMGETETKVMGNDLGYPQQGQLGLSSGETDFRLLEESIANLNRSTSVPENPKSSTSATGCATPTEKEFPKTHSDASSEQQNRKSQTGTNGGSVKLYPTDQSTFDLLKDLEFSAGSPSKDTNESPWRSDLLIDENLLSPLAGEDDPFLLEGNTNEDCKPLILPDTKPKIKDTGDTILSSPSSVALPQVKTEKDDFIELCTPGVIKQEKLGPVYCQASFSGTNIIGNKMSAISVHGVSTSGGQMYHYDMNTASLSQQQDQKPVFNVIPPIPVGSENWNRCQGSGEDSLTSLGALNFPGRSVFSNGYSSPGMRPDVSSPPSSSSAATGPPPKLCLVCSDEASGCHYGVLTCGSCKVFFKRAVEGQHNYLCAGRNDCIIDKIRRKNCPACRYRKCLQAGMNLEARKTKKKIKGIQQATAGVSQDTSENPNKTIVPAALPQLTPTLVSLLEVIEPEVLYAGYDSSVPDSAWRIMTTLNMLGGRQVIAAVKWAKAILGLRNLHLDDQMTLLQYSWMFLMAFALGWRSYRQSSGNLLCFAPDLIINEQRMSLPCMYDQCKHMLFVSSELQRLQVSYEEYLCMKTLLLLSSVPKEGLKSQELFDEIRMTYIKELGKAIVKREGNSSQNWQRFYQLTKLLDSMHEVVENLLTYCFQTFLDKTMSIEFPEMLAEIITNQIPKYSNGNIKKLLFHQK
# Procedure, shortened: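 Rats (male Sprague–Dawley, 140–160 g) adrenalectomized 4–7 days earlier. Perfused liver homogenised 1/10 in Tris-sucrose buffer and spun at 105000g for 60 min at 4 °C. Cytosol incubated with 5 nM [3H]dexamethasone for 4 h at 0 °C with 0–2500 nM competitor. Dextran-charcoal separation used. RBA relative to dexamethasone = 100.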
# [6] = target: T1, Progesterone receptor (Oryctolagus cuniculus); assay: Binding affinity to Steroid Hormone Receptor was determined using [6,7-3H]R5020 as radioligand; procedure, shortened: as §1
# [7] = target: T5, Glucocorticoid receptor (Rattus norvegicus)
# [8] = target: T2, Androgen receptor (Rattus norvegicus); assay: Binding affinity to Steroid Hormone Receptor was determined using [6,7-3H] R 1881 as radioligand; details: tested as the 3H-labelled form
# Procedure, shortened: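 Prostate was taken from male Sprague–Dawley rats (140–160 g) castrated 24 h before and homogenized 1/5 (w/v). Cytosol was incubated with 2.5 nM [3H]R 1881 for 2 h at 0 °C with 0–2500 nM unlabeled competitor. Free ligand was removed with DCC (0.625% dextran–1.25% charcoal, 10 min, 0–4 °C, 800g spin). RBA is relative to testosterone = 100. Values are means of ≥3 experiments (SEM) or of two.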
# [9] = target: T3, Mineralocorticoid receptor (Rattus norvegicus); assay: Binding affinity to Steroid Hormone Receptor was determined using [1,2-3 H]aldosterone as radioligand
# Procedure, shortened: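 Rats were male Sprague–Dawley, 140–160 g, adrenalectomized 4–7 days. Perfused kidney was homogenized 1/3 (w/v) in Krebs-Ringer phosphate buffer. Homogenate was incubated with 2.5 nM [3H]aldosterone for 30 min at 25 °C with 0–2500 nM competitor, then spun at 800g for 10 min at 0 °C. Bound ligand was separated by dextran-coated charcoal. RBA = 100 × ratio of the 50%-displacing concentrations, with aldosterone set at 100.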
# [10] = target: T4, Estrogen receptor (Mus musculus); assay: Binding affinity to Steroid Hormone Receptor was determined using [6,7-3H]estradiol as radioligand; format: protein assay; details: tested as the 3H-labelled form
# Procedure, shortened: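 Uteri came from 18-day-old female Swiss mice and were homogenized 1/50 (w/v). Uterine cytosol was labeled with 5 nM [3H]estradiol for 2 h at 0 °C with 0–2500 nM competing steroid. Bound radioactivity was measured after dextran-coated charcoal treatment and an 800g centrifugation. The 50%-inhibition concentrations gave RBA × 100 relative to estradiol (100). Results are means of ≥3 or two experiments.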
# T4 sequence (O08537 whole entry, looked up): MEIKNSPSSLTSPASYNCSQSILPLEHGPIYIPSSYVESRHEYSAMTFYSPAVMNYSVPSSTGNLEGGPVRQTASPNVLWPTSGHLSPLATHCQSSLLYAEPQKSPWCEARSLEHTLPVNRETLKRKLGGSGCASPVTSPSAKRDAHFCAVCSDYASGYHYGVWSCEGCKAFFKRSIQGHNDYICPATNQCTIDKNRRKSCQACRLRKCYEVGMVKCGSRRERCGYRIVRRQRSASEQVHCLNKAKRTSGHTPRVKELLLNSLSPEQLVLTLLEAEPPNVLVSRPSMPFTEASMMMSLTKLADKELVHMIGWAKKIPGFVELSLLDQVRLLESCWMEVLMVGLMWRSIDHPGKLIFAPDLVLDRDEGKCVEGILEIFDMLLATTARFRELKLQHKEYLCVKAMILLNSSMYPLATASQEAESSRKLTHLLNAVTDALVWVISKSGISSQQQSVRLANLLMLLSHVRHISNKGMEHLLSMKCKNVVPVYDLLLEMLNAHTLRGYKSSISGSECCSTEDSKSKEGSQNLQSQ
# T4 sequence (P19785 whole entry, looked up): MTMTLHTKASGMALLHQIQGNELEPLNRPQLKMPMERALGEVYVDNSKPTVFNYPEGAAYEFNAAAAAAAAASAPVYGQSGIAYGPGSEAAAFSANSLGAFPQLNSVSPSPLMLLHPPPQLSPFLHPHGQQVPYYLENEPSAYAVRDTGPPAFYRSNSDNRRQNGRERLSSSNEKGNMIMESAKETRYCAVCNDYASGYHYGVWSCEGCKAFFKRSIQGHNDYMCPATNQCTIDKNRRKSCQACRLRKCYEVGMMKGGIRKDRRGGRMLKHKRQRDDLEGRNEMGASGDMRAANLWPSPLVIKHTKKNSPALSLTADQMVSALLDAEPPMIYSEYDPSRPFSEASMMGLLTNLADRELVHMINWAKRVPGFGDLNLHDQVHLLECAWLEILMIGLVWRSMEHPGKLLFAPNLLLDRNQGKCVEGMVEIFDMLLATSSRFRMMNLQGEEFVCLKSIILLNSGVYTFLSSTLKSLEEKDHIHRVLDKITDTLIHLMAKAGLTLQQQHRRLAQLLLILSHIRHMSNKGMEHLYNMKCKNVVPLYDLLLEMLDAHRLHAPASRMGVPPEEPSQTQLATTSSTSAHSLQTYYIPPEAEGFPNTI
Structure (SMILES),RBA [1],RBA [2],RBA [3],RBA [4],RBA [5],also measured
CC12CCC(=O)C=C1CCC1C2CCC2(C)C1C[C@@H]([Se]c1ccccc1)C2O (stereo not given in full),0.8,0.33,0.15,< 0.1,0.23,–
CC(=O)[C@@]1([Se]c2ccccc2)CCC2C3CCC4=CC(=O)CCC4(C)C3CCC21C (stereo not given in full),2.1,< 0.1,0.23,< 0.1,< 0.1,–
C[C@]1(O)CC[C@H]2[C@@H]3CCC4=CC(=O)CCC4=C3C=C[C@@]21C,–,–,–,–,–,Specific activity [6]: 56 Ci mM-1
C[C@@H]1C[C@H]2[C@@H]3CCC4=CC(=O)C=C[C@]4(C)[C@@]3(F)[C@@H](O)C[C@]2(C)[C@@]1(O)C(=O)CO,–,–,–,–,–,Specific activity [7]: 26 Ci mM-1
CC12CCC(=O)C=C1CCC1C2C2CC3(C(O)O2)C(C(=O)CO)CCC13 (stereo not given),–,–,–,–,–,Specific activity [8]: 53 Ci mM-1
C[C@]12CC[C@@H]3c4ccc(O)cc4CC[C@H]3[C@@H]1CC[C@@H]2O,–,–,–,–,–,Specific activity [9]: 50 Ci mM-1
CC12CCC(=O)C=C1CCC1C2CCC2(C)C1C[C@H]([Se]c1ccccc1)C2O (stereo not given in full),< 0.1,1.9,< 0.1,< 0.1,< 0.1,–
CCC(=O)[C@@]1(C)CC[C@H]2[C@@H]3CCC4=CC(=O)CCC4=C3CCC21C (stereo not given in full),–,–,–,–,–,Specific activity [10]: 57 Ci mM-1
CC12CCC(=O)C=C1CCC1C2CCC2(C)C1CC[C@@H]2C(=O)C[Se]c1ccccc1 (stereo not given in full),59,1.7,2.1,< 0.1,0.6,–
